The source made the active and inactive calls. The calls are words filed in the database; no cut-off is given here.
system: Mycobacterium tuberculosis; test: Inhibition of Mycobacterium tuberculosis TMPK expressed in Escherichia coli BLi5 at 0.8 mM using dTMP as substrate in presence of ATP by spectrophotometric based LDH/PK/nucleoside diphosphate kinase enzyme coupled assay

Compound	inhibition
Cc1cn(CC2CCN(Cc3cccc(Oc4ccccc4)c3)CC2)c(=O)[nH]c1=O	inactive

system: not listed separately; test: Inhibition of Mycobacterium tuberculosis TMPK expressed in Escherichia coli BLi5 using dTMP as substrate in presence of ATP by spectrophotometric based LDH/PK/nucleoside diphosphate kinase enzyme coupled assay
Summary of the method: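 Wild-type enzyme from pHL50 in E. coli BLi5, purified by Blue-Sepharose then gel filtration. IC50 fit to four-parameter logistic of % inhibition.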

Compound	IC50 [µM]
Cc1cccc(CN2CCC(n3cc(C)c(=O)[nH]c3=O)CC2)c1	72
Cc1cn(CC2CCN(Cc3ccc(Oc4ccccc4)cc3)CC2)c(=O)[nH]c1=O	> 2000
Cc1cn(C2CCN(Cc3ccnc4ccccc34)CC2)c(=O)[nH]c1=O	25
Cc1cn(C2CCN(Cc3cccc(C(=O)O)n3)CC2)c(=O)[nH]c1=O	143
Cc1cn(C2CCN(Cc3ccc4ccccc4c3)CC2)c(=O)[nH]c1=O	20
Cc1cn(C2CCN(Cc3cncc4ccccc34)CC2)c(=O)[nH]c1=O	25
Cc1cn(C2CCN(Cc3cccc4ccccc34)CC2)c(=O)[nH]c1=O	38
Cc1cn(C2CN(Cc3cccc(Oc4ccccc4)c3)C2)c(=O)[nH]c1=O	944
Cc1cn(C2CCN(C(=O)c3ccc(Oc4ccccc4)cc3)CC2)c(=O)[nH]c1=O	353
Cc1cn(C2CCN(Cc3ccco3)CC2)c(=O)[nH]c1=O	114
Cc1cn(C2CCN(Cc3cc(Oc4ccccc4)c4ccc(Cl)cc4n3)CC2)c(=O)[nH]c1=O	1.8
Cc1cn(C2CCN(Cc3ccccc3)CC2)c(=O)[nH]c1=O	138
Cc1cn(C2CCN(CCc3cccc(Oc4ccccc4)c3)CC2)c(=O)[nH]c1=O	11
Cc1cn(C2CCN(Cc3ccc(Cl)cc3)CC2)c(=O)[nH]c1=O	40
Cc1cn(C2CCN(Cc3ccc(C(=O)O)cc3)CC2)c(=O)[nH]c1=O	141
Cc1cn(C2CCN(CC3CCCCC3)CC2)c(=O)[nH]c1=O	1120
Cc1cn(C2CCN(Cc3cccc(Oc4ccccc4)c3)CC2)c(=O)[nH]c1=O	6.1

Compound	IC50 [µM]
Cc1cn(C2CCN(Cc3cc4ccccc4o3)CC2)c(=O)[nH]c1=O	23
Cc1cn(C2CCN(Cc3ccc(C#N)cc3)CC2)c(=O)[nH]c1=O	35
Cc1cn(C2CCN(Cc3ccc(N(C)C)cc3)CC2)c(=O)[nH]c1=O	328
Cc1cn(C2CN(CCCc3cccc(Oc4ccccc4)c3)C2)c(=O)[nH]c1=O	1140
Cc1cn(C2CCN(Cc3cccnc3)CC2)c(=O)[nH]c1=O	75
COc1ccc(CN2CCC(n3cc(C)c(=O)[nH]c3=O)CC2)cc1	113
Cc1cn(C2CCN(Cc3nccc4ccccc34)CC2)c(=O)[nH]c1=O	27
Cc1cn(C2CCN(Cc3ccoc3)CC2)c(=O)[nH]c1=O	254
Cc1cn(C2CCN(Cc3ccccn3)CC2)c(=O)[nH]c1=O	96
Cc1cn(C2CCN(C(=O)c3cccc(Oc4ccccc4)c3)CC2)c(=O)[nH]c1=O	235
Cc1cn(C2CCN(Cc3ccncc3)CC2)c(=O)[nH]c1=O	49
Cc1cn(C2CN(Cc3ccc(Oc4ccccc4)cc3)C2)c(=O)[nH]c1=O	832
Cc1cn(C2CCN(Cc3cnc4ccccc4c3)CC2)c(=O)[nH]c1=O	17
Cc1cn(C2CN(CCc3cccc(Oc4ccccc4)c3)C2)c(=O)[nH]c1=O	1910
Cc1cn(C2CCN(Cc3ccc(Oc4ccccc4)cc3)CC2)c(=O)[nH]c1=O	29
Cc1cn(C2CCN(Cc3cc4ccccc4cn3)CC2)c(=O)[nH]c1=O	26
Cc1ccc(CN2CCC(n3cc(C)c(=O)[nH]c3=O)CC2)cc1	168
